Screening data (PubChem BioAssay)
PAFAH1B3 FP inh – PAFAH1B3 enzyme inhibitors, primary screen, biochemical, fluorescence polarization, human; Platelet-activating factor acetylhydrolase IB subunit alpha1 (Homo sapiens), Q15102; recombinant PAFAH1B3, FP-rhodamine probe; 340,000 compounds, 0.28% hits; inhibition, % at 3.39 µM;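 active = inhibition above the screen-wide average of all tested compounds plus 3 SD, cut at about 25% in these data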;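 also: 0% = enzyme with DMSO only and 100% = wells lacking PAFAH1B3 protein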
Target sequence (Q15102 whole entry, looked up): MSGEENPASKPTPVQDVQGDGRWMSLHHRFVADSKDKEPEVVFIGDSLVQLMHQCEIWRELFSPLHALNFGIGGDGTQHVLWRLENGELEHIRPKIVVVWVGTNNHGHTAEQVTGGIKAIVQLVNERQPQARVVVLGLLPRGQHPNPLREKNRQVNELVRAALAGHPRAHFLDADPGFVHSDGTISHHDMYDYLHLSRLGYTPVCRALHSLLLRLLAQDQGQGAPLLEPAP
pPAFAH FP inh – pPAFAH enzyme inhibitors, primary screen, biochemical, fluorescence polarization, human. inhibition, % at 3.39 µM. 330,000 compounds, 1.5% hits. recombinant pPAFAH, FP-rhodamine probe fluorescence polarization. Platelet-activating factor acetylhydrolase (Homo sapiens), Q13093;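 active = inhibition above the mean inhibition across the screen plus 3 SD, cut at about 25% in these data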;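 also: inhibitors block binding of the rhodamine activity-based probe so polarization drops; 0% = enzyme with DMSO and 100% = wells lacking pPAFAH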
Target sequence (Q13093 whole entry, looked up): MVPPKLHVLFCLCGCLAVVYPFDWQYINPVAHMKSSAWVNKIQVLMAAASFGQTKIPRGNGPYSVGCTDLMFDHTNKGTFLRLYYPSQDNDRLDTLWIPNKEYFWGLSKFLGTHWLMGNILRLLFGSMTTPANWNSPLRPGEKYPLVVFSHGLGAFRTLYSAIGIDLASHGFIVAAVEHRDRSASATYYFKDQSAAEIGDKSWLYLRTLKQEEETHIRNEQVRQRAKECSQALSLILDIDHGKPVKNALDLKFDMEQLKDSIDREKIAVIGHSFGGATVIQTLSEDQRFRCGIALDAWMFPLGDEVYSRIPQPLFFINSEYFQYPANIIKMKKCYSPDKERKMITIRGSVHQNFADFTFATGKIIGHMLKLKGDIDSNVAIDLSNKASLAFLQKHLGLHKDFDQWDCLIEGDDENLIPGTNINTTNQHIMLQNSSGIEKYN
UCH37 inh – inhibitors of human UCH37 deubiquitinase, primary screen, biochemical, Ub-AMC cleavage, fluorescence. Ubiquitin carboxyl-terminal hydrolase isozyme L5 (Homo sapiens), Q9Y5K5. purified proteasome/UCH37. inhibition, % (test concentration not listed). 330,000 compounds, 0.33% hits. AID 588478, 2011;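 active = mean inhibition over replicate wells above about 20%, limit read from the data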;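 also: 0% = compound-free wells with enzyme and 100% = wells lacking proteasome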
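System: Proteasome-associated human UCH37 deubiquitinase; Input: 0.15 nM proteasome in added enzyme buffer; Also added: Ub-AMC substrate from 1 µM stock; Incubation: 30 min compound-proteasome preincubation then 25 min substrate reaction, room temperature; Detection: fluorescence, ex 355 nm, em 460 nm; Read-out: % inhibition of Ub-AMC cleavage fluorescence; Benchmarks: no-proteasome and no-compound wells.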
PAFAH1B2 inh – PAFAH1B2 enzyme inhibitors, primary screen, biochemical, fluorescence polarization, human | recombinant PAFAH1B2, FP-rhodamine activity probe | inhibition, % at 3.39 µM | 340,000 compounds, 1.2% hits;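 active = inhibition above the mean of all tested compounds plus 3 SD, cut at about 24% in these data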;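 also: 0% = enzyme with DMSO and 100% = wells lacking PAFAH1B2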
GRIN3A LBD mod – binders of NR3A ligand-binding domain, primary screen, biophysical, differential scanning fluorimetry, uHTS; Glutamate receptor ionotropic, NMDA 3A (GRIN3A) ligand-binding domain; NR3A LBD differential scanning fluorimetry, Tm shift; 0% = protein alone, 100% = glycine-bound protein; Tm shift relative to glycine control, % at 25 µM; 340,000 compounds, 2.5% hits; AID 1259313, 2017;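 active = melting temperature shift of at least 10% of the positive control shift, at one fixed dose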
PAFAH2 FP inh – PAFAH2 enzyme inhibitors, primary screen, biochemical, fluorescence polarization, human; AID 492956, 2010; Platelet-activating factor acetylhydrolase 2, cytoplasmic (Homo sapiens), Q99487; 340,000 compounds, 0.99% hits; recombinant PAFAH2, FP-rhodamine activity probe; inhibition, % at 3.39 µM;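 active = inhibition above the mean over all tested compounds plus 3 SD, cut at about 30% in these data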;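 also: inhibitors block probe labeling of enzyme so polarization drops; 0% = enzyme with DMSO and 100% = wells lacking PAFAH2 protein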
Active calls of the source: *; x = no result shown. Sampled rows, rich in hits. Any-hit rate of the full collection: about 4.8%.

SMILES	PAFAH1B3 FP inh	pPAFAH FP inh	UCH37 inh	PAFAH1B2 inh	GRIN3A LBD mod	PAFAH2 FP inh
CC1CCCC(NC(=O)COc2ncnc3ccccc23)C1C (stereo not given)	9.7	-7.5	1.1	2.7	-1.1	8.6
O=C(Nc1ccccc1O)c1ccc(NC(=O)C2CC2)cc1	8.0	1.4	2.4	1.6	23.1*	-2.4
COc1ccc(N(Cc2ccccc2)S(=O)(=O)c2cc(C(=O)O)ccc2Cl)cc1	-1.3	-2.8	-36.3	3.3	1.9	-3.3
CCOC(=O)CSc1nc2ccc(N3CCOCC3)cc2c(=O)n1Cc1ccc2c(c1)OCO2	x	32.1*	x	x	x	x
Cc1ccc(OCCC(=O)OCC(=O)NCc2ccccc2)cc1	3.5	29.9*	2.3	1.2	-0.4	-2.5
Cc1ccc(C)c(S(=O)(=O)NC(C)CCc2ccccc2)c1 (stereo not given)	3.4	-5.0	3.2	28.9*	-1.8	8.6
COc1cccc2cc(C(=O)Nc3ccccc3Cl)c(=NNS(=O)(=O)c3ccccc3)oc12	x	x	7.7	x	x	x
COc1cc(C(=O)N/N=C/c2ccc(OC(=O)c3ccccc3Cl)cc2)ccc1O	1.6	17.2	x	-0.4	26.3*	-3.4
COc1ccc(CNC(=O)Cc2nn(C)c(=O)c3ccccc23)cc1	4.0	6.0	0.2	0.3	11.0*	-4.6
CC(NC(=O)COC(=O)c1cc(Cl)ccc1O)C1CC2CCC1C2 (stereo not given)	3.6	7.2	-18.2	26.5*	-5.2	28.8
COc1cc2c(cc1NC(=O)c1cccc([N+](=O)[O-])c1C)oc1ccccc12	-4.2	-5.7	1.8	-0.7	20.5*	2.3
O=C(CSc1ncn(-c2ccccc2)n1)Nc1ccc2c(c1)OCO2	-0.8	6.2	4.1	1.4	12.8*	1.3
O=C(CN1C(=O)NC2(CCc3ccccc32)C1=O)NCc1cccc(C(F)(F)F)c1 (stereo not given)	10.4	-2.3	-1.5	8.4	11.2*	-5.5
NC(=O)CSc1nc2scc(-c3ccco3)c2c(=O)n1-c1ccccc1	2.9	27.5*	1.4	4.8	-0.6	2.8
CC1=C(O)C(=O)C(C2=C(O)C(=O)C(C)=C(O)C2=O)=C(O)C1=O	18.4	x	x	5.7	-5.0	6.2
Nc1nnnn1N=Cc1ccccc1O	x	x	1.7	x	x	x
N#CCSc1nnc(COc2ccc3ccccc3c2)o1	0.3	7.8	0.6	5.5	15.0*	-6.5
CCCCN(C(=O)CSc1nn(-c2ccc(F)cc2)c(=S)s1)c1c(N)n(CCCC)c(=O)[nH]c1=O	-0.8	-6.5	-1.7	11.5	-4.4	1.3
O=C(CSc1ncn(-c2ccccc2)n1)Nc1ccc2c(c1)OCCO2	2.9	-6.1	3.2	0.4	0.1	8.9
Oc1c(Br)cc(C=Nn2c(-c3ccccc3)n[nH]c2=S)c(O)c1Br	x	x	13.7	x	x	x
CCON=C(C)c1c(O)cc(-c2ccccc2)n(-c2ccccc2)c1=O	x	x	3.1	x	x	x
COc1ccc(OCCC(=O)OCC(=O)NCc2ccc(F)cc2)cc1	-0.5	13.5	1.6	1.2	-0.4	-6.6
Cc1cccc(COc2ccc(/C=N/NC(=O)c3nnn(-c4nonc4N)c3COc3ccc(F)cc3)cc2)c1	5.3	-1.2	x	5.7	25.2*	-11.1
COc1ccc2c(-c3ccccc3)cc(SCC(=O)N(C)C)nc2c1	4.9	33.0*	-14.0	-0.6	1.0	5.1
COC(=O)c1nccnc1N	6.5	x	x	1.7	14.0*	-0.1
SMILES	PAFAH1B3 FP inh	pPAFAH FP inh	UCH37 inh	PAFAH1B2 inh	GRIN3A LBD mod	PAFAH2 FP inh
Cc1nc(S(=O)(=O)c2ccc(Cl)cc2)c(NCc2ccccc2)o1	10.4	2.8	x	10.2	1.4	6.5
Cc1ccc(C)c(NC(=O)CCC(=O)NN=Cc2ccc3c(c2)OCO3)c1	x	x	7.7	x	x	x
O=C(NC(Cc1ccccc1)C(=O)O)OCC1c2ccccc2-c2ccccc21 (stereo not given)	10.0	6.7	6.2	27.0*	-3.0	3.0
CCOc1cc(C=NNC(=O)C(=O)NCCCOC(C)C)cc(Br)c1O	x	x	10.6	x	x	x
COCc1nc(-c2ccc(-c3ccccc3)nc2OC)no1	0.6	26.1*	2.1	0.1	-1.7	-2.8
O=C(COC(=O)c1ccncc1)Nc1ccccc1	2.5	2.7	3.2	1.2	-1.5	-8.9
Oc1ccc(Br)cc1/C=N/NC(=S)NCCc1ccccc1	9.2	8.9	x	20.4	23.4*	9.2
CC(=O)Nc1ccc(Nc2cc(C)nc3c(-c4ccccc4)cnn23)cc1	5.8	8.7	-134.1	4.2	33.5*	5.7
COc1cccc(C=NNC(=O)c2cc(-c3cccn3C)n[nH]2)c1O	x	x	-0.4	x	x	x
C=CCc1ccccc1OCCn1ccnc1	-2.3	8.6	6.5	4.5	-2.6	1.1
O=C(CCS(=O)(=O)c1ccccc1)N1CCN(c2ccc(F)cc2)CC1	3.9	-2.7	-1.4	1.3	2.2	10.1
NC(=NOC(=O)Cc1ccc([N+](=O)[O-])cc1)c1ccc([N+](=O)[O-])cc1	x	x	0.4	x	x	x
Nc1c(C(=O)NC2CCCC2)c2nc3ccccc3nc2n1N	0.3	24.7*	-8.1	2.6	-19.9	-0.7
Cc1cc(O)c2c(c1)C(=O)c1cc(O)cc(O)c1C2=O	19.5	29.8*	3.4	3.9	10.4*	10.0
CCC1CCc2c(sc(NC(=O)c3ccoc3C)c2C(N)=O)C1 (stereo not given)	-3.7	25.3*	-22.5	1.0	0.1	1.8
Cc1ccc(NC(=O)c2ccccc2F)cc1S(=O)(=O)N1CCCCCC1	-0.8	-2.2	0.2	-0.2	-29.8	6.1
O=C(N/N=C/c1ccc(O)cc1)c1ccc(NC(=O)c2ccccc2Br)cc1	5.8	0.8	x	2.4	17.6*	-2.1
O=C(CCC(=O)Nc1ccc(F)cc1)NN=Cc1ccc(F)cc1	x	x	4.8	x	x	x
CN(C)CCCON=C(c1ccccc1)c1ccncc1	x	x	1.6	x	x	x
O=C(NNc1nc(-c2ccccc2)c2cc(Br)ccc2n1)c1ccc(S(=O)(=O)N2CCCCC2)cc1	0.2	0.5	0.0	-2.2	7.6	-14.4
O=C(O)c1cccc(S(=O)(=O)N(Cc2ccccc2)c2ccccc2)c1	3.0	-0.7	2.1	25.6*	-0.7	7.2
